This is a sample that favours compounds with a hit; in the whole collection about 1.9% have one here.
TLR4-MyD88 BLA = TLR4-MyD88 interaction inhibition in cells | O00206+Q99836 | HeLa CL3-4 TLR4/MyD88 BLA complementation, FRET ratio | inhibition, % at 8.4 µM | hit rate 0.18% among 200,000 | AID 861; in the data active = inhibition above about 25%;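 also: 0% = vehicle and 100% = reference inhibitor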
MC4R barr agon = agonists of human melanocortin 4 receptor (MC4R) beta-arrestin; U2OS MC4R beta-arrestin complementation, luminescence; percent of melanotan II response, DMSO zero; activation, % at 8.9 µM; hit rate 0.98% among 360,000; P32245; AID 540308;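 active = activation above a per-plate cutoff, the mean activation of sample wells on that plate plus 3 SD, cut at about 8% in these data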
TLR9-MyD88 block = blocks human TLR9 binding to MyD88 | CHO BLA complementation TLR9-MyD88, CCF4 FRET ratio | inhibition, % at 4.98 µM | hit rate 0.21% among 340,000;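 active = inhibition above the mean over all tested compounds plus 3 SD, cut at about 21% in these data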;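 also: 0% = DMSO only wells and 100% = clavulanate BLA inhibitor control wells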
NTR1 ag = agonists of human neurotensin receptor NTR1 | P30989 | NTR1-U2OS beta-arrestin-GFP spot imaging, agonist mode | activation, % at 20 µM | hit rate 0.17% among 330,000;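 active = activation at or above 40% of the spot to cytoplasm intensity ratio, with at least 20 cells analyzed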;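 also: 0% = DMSO without peptide and 100% = 100 nM NTR1 peptide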
Target sequence (P30989 whole entry, looked up): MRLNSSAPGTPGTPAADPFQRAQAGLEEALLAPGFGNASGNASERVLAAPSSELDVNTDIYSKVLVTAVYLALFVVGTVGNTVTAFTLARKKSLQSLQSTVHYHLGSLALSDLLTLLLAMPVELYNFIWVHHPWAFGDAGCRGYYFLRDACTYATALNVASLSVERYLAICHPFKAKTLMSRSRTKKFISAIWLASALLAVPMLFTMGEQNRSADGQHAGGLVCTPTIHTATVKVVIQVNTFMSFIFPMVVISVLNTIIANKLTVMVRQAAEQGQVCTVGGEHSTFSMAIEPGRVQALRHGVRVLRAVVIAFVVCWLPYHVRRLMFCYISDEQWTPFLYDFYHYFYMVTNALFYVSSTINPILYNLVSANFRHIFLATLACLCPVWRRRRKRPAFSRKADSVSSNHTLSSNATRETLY
MC4R antag cAMP = blocks human MC4R cAMP signaling. P32245. MC4R-expressing cells, MTII-stimulated cAMP, LANCE TR-FRET. inhibition, % at 6.5 µM. hit rate 0.48% among 360,000;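 active = inhibition above its plate's cutoff, the mean of tested wells on that plate plus 3 SD, cut at about 29% in these data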;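 also: 0% = Melanotan II alone and 100% = Melanotan II plus saturating MCL0020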
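Test system: U2OS cells stably expressing human melanocortin 4 receptor (MC4R); also added: Melanotan II challenge; compound: 6.5 µM single dose; timing: 30-min compound preincubation, 1-h Melanotan II challenge, 1-h detection, room temperature; signal: Eu-cAMP/anti-cAMP TR-FRET, emission 671 nm; repeats: one well per compound, no replicates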
NOD2 RIPK2 PPI = NOD2-RIPK2 protein interaction inhibition; O43353; CHO BLA complementation NOD2-RIPK2, CCF4 ratio; inhibition, % at 4.98 µM; hit rate 0.38% among 360,000; AID 624267; in the data active = inhibition above about 21%;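 also: 0% = vehicle only and 100% = reference blocker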
cAMP nonselect = U2OS forskolin cAMP inhibition counter-screen | shares compounds with MC4R antag cAMP | parental U2OS, LANCE TR-FRET | inhibition, % at 6.5 µM | hit rate 26% among 1,600 | AID 602193;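 active = mean inhibition over triplicates above the low-control well mean plus 3 SD, set per campaign, cut at about 13% in these data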;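 also: signal is single emission at 671 nm which falls as cellular cAMP rises; 0% = forskolin-stimulated wells and 100% = buffer without forskolin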
MC4R cAMP antag = human MC4R cAMP antagonism confirmation; shares compounds with MC4R antag cAMP; MC4R-expressing cells, MTII-stimulated cAMP, TR-FRET; inhibition, % at 6.5 µM; hit rate 27% among 1,600; in the data active = inhibition above about 29%;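 also: 0% = agonist stimulated wells alone and 100% = agonist stimulated wells plus saturating reference antagonist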
* = called active by the depositor; . = not tested or not shown; + = active, no number.

SMILES | TLR4-MyD88 BLA | MC4R barr agon | TLR9-MyD88 block | NTR1 ag | MC4R antag cAMP | NOD2 RIPK2 PPI | cAMP nonselect | MC4R cAMP antag
CSCCC(NC(=O)c1cccc(C)c1)C(=O)OCN1C(=O)c2ccccc2C1=O (stereo not drawn) | . | -2 | 2 | 0 | 30* | 2 | 10 | 41*
COc1cc(C(=O)Nc2nnc(CC(C)C)s2)c([N+](=O)[O-])cc1OC | -11 | 3 | -1 | -1 | 0 | 4 | . | .
CCOC(=O)C(=O)Nc1cccc(C(=O)OCC)c1 | 8 | 0 | -11 | 0 | 29* | 3 | 1 | 2
O=C(c1cccc([N+](=O)[O-])c1)c1ccc2c(c1)OCCOCCOCCOCCO2 | . | 1 | . | 0 | 35* | -41 | 1 | 0
Cc1cc(C)n2nc(SCC(=O)N(CCC#N)c3ccccc3F)nc2n1 | . | -1 | -12 | 0 | 0 | -1 | . | .
COc1ccc(-c2nc3c4c(ncn3n2)-c2ccccc2CC42CCCC2)cc1 | 3 | -1 | 8 | -2 | -1 | 4 | . | .
c1ccc(-c2nnnn2-c2ccccc2)cc1 | . | 1 | 5 | -1 | 20 | -8 | . | .
COc1cc(NC(=O)c2n[nH]c(=O)c3ccccc23)cc(OC)c1 | . | -1 | -14 | 3 | 15 | -1 | . | .
COc1ccc(N(C)S(=O)(=O)c2cccc(C(=O)OCC(=O)NCc3ccccc3OC)c2)cc1 | . | -1 | -4 | 4 | 30* | -7 | 3 | 5
CC(C)(C)OC(=O)CNC(=O)c1[nH]cnc1C(=O)NCC(=O)OCc1ccccc1 | . | 1 | 2 | 14 | 42* | 5 | 3 | 8
CCOC(=O)c1cc(-c2csc(-c3ccc(C(F)(F)F)cc3)n2)on1 | . | 1 | -8 | 0 | 37* | -6 | 2 | -8
O=C(O)c1ccc(NC(=O)c2ccc(COc3ccccc3)o2)cc1 | . | 3 | 2 | 0 | 29* | -3 | -1 | -14
CSCCC(NC(=O)c1ccc([N+](=O)[O-])cc1Cl)C(=O)OCC(=O)NCCCc1ccccc1 (stereo not drawn) | 5 | 7 | 2 | 3 | 37* | 9 | 16* | 37*
O=C(N[C@@H](Cc1ccccc1)C(=O)OCc1ccccc1)c1nc[nH]c1C(=O)N1CCNCC1 | . | -1 | 8 | 1 | 7 | 1 | . | .
COc1cc([N+](=O)[O-])ccc1NC(=S)NC(=O)CC(C)(C)C | 5 | -3 | 4 | 4 | 30* | -1 | 6 | 32*
COc1ccc2nc(NC(=O)c3ccc4ncsc4c3)sc2c1 | 9 | 2 | 8 | 2 | 4 | 17 | . | .
O=C(NC(=S)NCCCN1CCOCC1)c1ccco1 | -10 | 1 | -14 | 0 | 29* | -8 | 2 | -15
Cc1ccccc1-c1n[nH]c(=S)o1 | -16 | -2 | -4 | 3 | 42* | -1 | 25* | 47*
Nc1ccccc1-c1nnc(SCC(=O)Nc2ccccc2OC(F)F)[nH]c1=O | . | -1 | -9 | 1 | 1 | -3 | . | .
COc1ccc(C(=O)/C=C/C(=O)N(CC(=O)NC2CCCCC2)Cc2ccc(F)cc2)c(O)c1 | 5 | -4 | -15 | . | 29* | 12 | 6 | 12
CC[C@H](C)[C@@H](CO)NC(=O)[C@H]1O[C@@H](n2ccc(=O)[nH]c2=O)[C@H](O)[C@@H]1O | . | . | . | . | . | -10 | . | .
COc1cc(OC)cc(C(=O)NCC(=O)OCC(=O)C(C)(C)C)c1 | 6 | 1 | -7 | 0 | -2 | -1 | . | .
CC(C)(C)OC(=O)NCCCCCNC(=O)c1nc[nH]c1C(=O)NCC(=O)OCc1ccccc1 | . | -1 | -4 | 12 | 46* | -6 | 3 | 1
COc1ccccc1NC(=O)c1ccc(NC(=O)Cc2n[nH]c(=O)c3ccccc23)cc1 | . | 2 | -3 | 2 | 30* | -11 | 5 | 1
COC(=O)CSc1nc2ccccn2c(=O)c1C=O | 1 | 0 | -4 | 3 | 31* | 1 | 0 | -10
SMILES | TLR4-MyD88 BLA | MC4R barr agon | TLR9-MyD88 block | NTR1 ag | MC4R antag cAMP | NOD2 RIPK2 PPI | cAMP nonselect | MC4R cAMP antag
CC1=CC(=C(C#N)C#N)C=C(C)N1Cc1ccccc1 | 6 | -3 | -6 | 2 | 13 | 10 | . | .
O=C(/C=C/c1ccco1)OCC1CCCN2CCCCC12 (stereo not drawn) | -10 | -3 | -46 | 0 | 31* | -16 | -2 | -6
CC(=O)Nc1cccc(OC(=O)COc2ccc(Br)cc2)c1 | 3 | 2 | -4 | 0 | 29* | -10 | -1 | 4
Cc1ccc(NC(=O)C(=O)NCC2CCCO2)cc1C (stereo not drawn) | 4 | 2 | -11 | 1 | 36* | -15 | 1 | -6
N#Cc1c(N2CCSCC2)nsc1-c1ccccc1Cl | . | -2 | 10 | . | 29* | 1 | 24* | 47*
COc1ccc(-c2oc3ccc(N4CCOCC4)cc3c2C#Cc2ccc(N)cc2)cc1 | . | -1 | 1 | 21 | 10 | -3 | . | .
COc1ccccc1-n1cc([C@@H]2C[C@H]3CN(c4ccccc4)C(=O)[C@]34CCCN24)cn1 | 7 | -2 | . | 0 | 35* | -4 | 0 | -8
COC(=O)CSc1nnc(-c2ccc(S(=O)(=O)NCc3ccccc3Cl)cc2)o1 | 5 | 1 | 8 | 7 | 36* | 3 | 10 | 40*
Cc1nc(Cl)nc(N(C)c2ccccc2)c1[N+](=O)[O-] | . | -4 | 3 | 4 | 36* | -3 | 22* | 6
C=CCN(C(=O)Nc1ccc(OC)cc1)c1nnc(-c2ccncc2)s1 | . | 0 | -7 | 0 | -1 | 6 | . | .
O=C(CNC(=O)/C(=C\c1ccc(Br)cc1)NC(=O)c1ccccc1)OCc1ccccc1 | -9 | -3 | 5 | 22 | 40* | 5 | 19* | 48*
NS(=O)(=O)c1ccc(NC(=O)COC(=O)CSc2n[nH]c(-c3ccccc3)n2)cc1 | -7 | -1 | -2 | -1 | 39* | -7 | 9 | -3
O=C(C1=C(O)C(=O)N(c2nccs2)C1c1ccccc1)c1cc2ccccc2o1 (stereo not drawn) | . | 1 | -2 | 1 | 49* | 6 | 19* | 31*
CCOc1ccc(C(=O)C(CN2CCOCC2)c2ccccc2)cc1 (stereo not drawn) | 0 | -2 | -6 | . | 2 | 6 | . | .
Cc1ccccc1C(=O)N1CCc2c([nH]c3ccccc23)C1C(F)(F)F (stereo not drawn) | . | 0 | 2 | 7 | 36* | -4 | 3 | 2

Bioassay records as filed in PubChem.
